We go through twelve compounds from ChEMBL document CHEMBL1240474, “Pharmacological evaluation and characterizations of newly synthesized 1,2,4-triazoles” (2010).

Molecules are shown by their SMILES. Converted amounts (≈) assume the structure as drawn.

Assay type in all cases: functional
One experiment concerns Staphylococcus aureus. The experiment can be described thus: Antibacterial activity against Staphylococcus aureus MTCC 96 by broth microdilution method. An outline of the steps:
(§1)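 Serial dilutions in Mueller Hinton broth, drugs diluted in DMSO from a 2000 µg/ml stock, inoculum adjusted by turbidity to 10⁸ CFU/ml, ampicillin as reference. Primary screen at 500, 250 and 125 µg/ml; actives retested at 100 down to 1.5625 µg/ml. Incubated overnight at 37 °C.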

The next experiment has as its system Streptococcus pyogenes. The experiment is described as follows: Antibacterial activity against Streptococcus pyogenes MTCC 442 by broth microdilution method. The method, boiled down:
as §1

The test system of the next experiment is Aspergillus clavatus. The experiment can be described thus: Antifungal activity against Aspergillus clavatus MTCC 1323 by broth microdilution method.
In experiment [1] the test system is Mycobacterium tuberculosis. The experiment can be described thus: Antimycobacterial activity against Mycobacterium tuberculosis H37Rv at MIC concentration after up to 28 days.
In the next experiment the test system is Candida albicans. The experiment can be described thus: Antifungal activity against Candida albicans MTCC 227 by broth microdilution method.
Experiment [2] concerns Mycobacterium tuberculosis. The experiment can be described thus: Antimycobacterial activity against Mycobacterium tuberculosis H37Rv after up to 28 days. The note with it: 672 h. The method, boiled down: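 Lowenstein-Jensen agar dilution against M. tuberculosis H37Rv. Compounds were made up as 2000 µg/ml DMSO stocks and added to liquid L.J. medium at primary levels of 1000, 500 and 250 µg/ml and secondary levels of 200–3.25 µg/ml. The medium was inspissated, held 24 h at 37 °C, then streaked with bacilli from saline suspension. Growth was read at 12, 22 and 28 days against drug-free controls. MIC was the lowest concentration giving no colonies or fewer than 20.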

A further experiment deals with Escherichia coli. The experiment is described as follows: Antibacterial activity against Escherichia coli MTCC 443 by broth microdilution method. The method, boiled down: as §1
The next experiment deals with Pseudomonas aeruginosa. The experiment can be described thus: Antibacterial activity against Pseudomonas aeruginosa MTCC 2488 by broth microdilution method. An outline of the steps:
as §1

The subject of the next experiment is Aspergillus niger. The experiment can be described thus: Antifungal activity against Aspergillus niger MTCC 282 by broth microdilution method.

With `Cc1ccc(-c2nnc(-c3cccnc3)n2Nc2nc3c(C)cccc3s2)cc1`, the MIC was determined as 500 µg/mL (≈ 1250 µM) in the experiment with Staphylococcus aureus; 250 µg/mL (≈ 627 µM) against Streptococcus pyogenes; 200 µg/mL (≈ 502 µM) in the experiment on Aspergillus clavatus; 100 µg/mL (≈ 251 µM) against Candida albicans; 500 µg/mL (≈ 1250 µM) in experiment [2]; 250 µg/mL (≈ 627 µM) with Escherichia coli. Also, the MIC in the experiment on Pseudomonas aeruginosa stood at 500 µg/mL (≈ 1250 µM); against Aspergillus niger, 250 µg/mL (≈ 627 µM). For the same compound, in experiment [1], the “inhibition (INH)” value is listed as 98%.

Turning to `Cc1ccc(-c2nnc(-c3cccnc3)n2Nc2nc3c(Cl)cccc3s2)cc1`, the MIC is 250 µg/mL (≈ 597 µM) against Staphylococcus aureus; 500 µg/mL (≈ 1190 µM) against Streptococcus pyogenes; 1000 µg/mL (≈ 2390 µM) in the experiment with Aspergillus clavatus; 500 µg/mL (≈ 1190 µM) with Candida albicans; 25 µg/mL (≈ 59.7 µM) in experiment [2]; 125 µg/mL (≈ 298 µM) against Escherichia coli. For the same compound, the values for the MIC in the experiment on Pseudomonas aeruginosa and with Aspergillus niger were 500 µg/mL (≈ 1190 µM) and > 1000 µg/mL, respectively. Moreover, in experiment [1], the “inhibition (INH)” value is reported as 99%.

On to `Cc1ccc(-c2nnc(-c3cccnc3)o2)cc1`, for which the MIC in the experiment on Staphylococcus aureus is 100 µg/mL (≈ 421 µM); in the experiment with Streptococcus pyogenes it was 250 µg/mL (≈ 1050 µM); in the experiment with Aspergillus clavatus, 500 µg/mL (≈ 2110 µM); with Candida albicans, 1000 µg/mL (≈ 4210 µM); in [2], 500 µg/mL (≈ 2110 µM); with Escherichia coli, 250 µg/mL (≈ 1050 µM). In addition, the MIC in the experiment on Pseudomonas aeruginosa came to 100 µg/mL (≈ 421 µM); in the experiment on Aspergillus niger, 500 µg/mL (≈ 2110 µM). For the same compound, the “inhibition (INH)” value in [1] was 98%.

Regarding `Cc1ccc(-c2nnc(-c3cccnc3)n2Nc2nc3ccc(C)cc3s2)cc1`, the MIC was 100 µg/mL (≈ 251 µM) with Staphylococcus aureus; 100 µg/mL (≈ 251 µM) against Streptococcus pyogenes; > 1000 µg/mL against Aspergillus clavatus; 500 µg/mL (≈ 1250 µM) with Candida albicans; 50 µg/mL (≈ 125 µM) in [2]; 125 µg/mL (≈ 314 µM) against Escherichia coli. Besides, the results for the MIC with Pseudomonas aeruginosa and with Aspergillus niger were 250 µg/mL (≈ 627 µM) and 1000 µg/mL (≈ 2510 µM), respectively. Also, in experiment [1], the “inhibition (INH)” value came to 99%.

For the compound `Cc1ccc(-c2nnc(-c3cccnc3)n2Nc2nc3ccc([N+](=O)[O-])cc3s2)cc1`, the MIC with Staphylococcus aureus worked out at 250 µg/mL (≈ 582 µM); against Streptococcus pyogenes, 125 µg/mL (≈ 291 µM); with Aspergillus clavatus, 500 µg/mL (≈ 1160 µM); in the experiment with Candida albicans, 500 µg/mL (≈ 1160 µM); in [2] it was 200 µg/mL (≈ 466 µM); against Escherichia coli, 100 µg/mL (≈ 233 µM). Also, the MIC against Pseudomonas aeruginosa was 200 µg/mL (≈ 466 µM); in the experiment on Aspergillus niger, 500 µg/mL (≈ 1160 µM). In addition, the “inhibition (INH)” value in [1] is 98%.

In the case of `Cc1ccc(-c2nnc(-c3cccnc3)n2Nc2nc3ccc(Br)cc3s2)cc1`, the MIC in the experiment with Staphylococcus aureus was 125 µg/mL (≈ 270 µM); in the experiment with Streptococcus pyogenes, 125 µg/mL (≈ 270 µM); in the experiment on Aspergillus clavatus, 1000 µg/mL (≈ 2160 µM); in the experiment with Candida albicans, 1000 µg/mL (≈ 2160 µM); in experiment [2] it was 50 µg/mL (≈ 108 µM); against Escherichia coli it was 100 µg/mL (≈ 216 µM). Besides, the MIC against Pseudomonas aeruginosa came to 100 µg/mL (≈ 216 µM); in the experiment with Aspergillus niger, 500 µg/mL (≈ 1080 µM). In experiment [1], the “inhibition (INH)” value was 99%.

On to `CO[C@H]1/C=C/O[C@@]2(C)Oc3c(C)c(O)c4c(O)c(c(/C=N/N5CCN(C)CC5)c(O)c4c3C2=O)NC(=O)/C(C)=C\C=C\[C@H](C)[C@H](O)[C@@H](C)[C@@H](O)[C@@H](C)[C@H](OC(C)=O)[C@@H]1C` [RIFAMPIN], for which the “inhibition (INH)” value in [1] came to 98%. Besides, the MIC in experiment [2] is 40 µg/mL (≈ 48.6 µM).

Take `NNc1nc2ccc(F)cc2s1`: the MIC was 500 µg/mL (≈ 2730 µM) against Staphylococcus aureus; 250 µg/mL (≈ 1360 µM) in the experiment with Streptococcus pyogenes; > 1000 µg/mL against Aspergillus clavatus; 250 µg/mL (≈ 1360 µM) in the experiment on Candida albicans; 250 µg/mL (≈ 1360 µM) in experiment [2]; 250 µg/mL (≈ 1360 µM) against Escherichia coli. The minimal inhibitory concentration (MIC) in the experiment on Pseudomonas aeruginosa is 250 µg/mL (≈ 1360 µM); in the experiment with Aspergillus niger, > 1000 µg/mL. Also, the “inhibition (INH)” value in [1] was determined as 98%.

Regarding `Cc1ccc(-c2nnc(-c3cccnc3)n2Nc2nc3ccc(F)cc3s2)cc1`, the MIC against Staphylococcus aureus was determined as 125 µg/mL (≈ 311 µM); against Streptococcus pyogenes it was 100 µg/mL (≈ 248 µM); with Aspergillus clavatus, 250 µg/mL (≈ 621 µM); against Candida albicans it was 500 µg/mL (≈ 1240 µM); in [2] it was 200 µg/mL (≈ 497 µM); with Escherichia coli, 250 µg/mL (≈ 621 µM). For the same compound, the results for the MIC against Pseudomonas aeruginosa and in the experiment on Aspergillus niger were 250 µg/mL (≈ 621 µM) and 500 µg/mL (≈ 1240 µM), respectively. Moreover, the “inhibition (INH)” value in experiment [1] turned out to be 98%.

As to `COc1ccc2nc(Nn3c(-c4ccc(C)cc4)nnc3-c3cccnc3)sc2c1`, the MIC against Staphylococcus aureus worked out at 250 µg/mL (≈ 603 µM); in the experiment on Streptococcus pyogenes, 250 µg/mL (≈ 603 µM); against Aspergillus clavatus, 1000 µg/mL (≈ 2410 µM); in the experiment on Candida albicans it was 250 µg/mL (≈ 603 µM); in experiment [2], 62.5 µg/mL (≈ 151 µM); against Escherichia coli, 250 µg/mL (≈ 603 µM). The MIC with Pseudomonas aeruginosa stood at 125 µg/mL (≈ 302 µM); in the experiment on Aspergillus niger, 500 µg/mL (≈ 1210 µM). In experiment [1], the “inhibition (INH)” value is given as 99%.

For the compound `NNc1nc2ccc(Br)cc2s1`, the MIC was found to be 250 µg/mL (≈ 1020 µM) with Staphylococcus aureus; 500 µg/mL (≈ 2050 µM) against Streptococcus pyogenes; 500 µg/mL (≈ 2050 µM) against Aspergillus clavatus; 500 µg/mL (≈ 2050 µM) against Candida albicans; 500 µg/mL (≈ 2050 µM) in experiment [2]; 500 µg/mL (≈ 2050 µM) against Escherichia coli. Moreover, the MIC against Pseudomonas aeruginosa and against Aspergillus niger was 500 µg/mL (≈ 2050 µM) in each case. Besides, the “inhibition (INH)” value in experiment [1] is listed as 97%.

Consider `Cc1ccc(-c2nnc(-c3cccnc3)n2Nc2nc3ccc(Cl)cc3s2)cc1`, for which the MIC against Staphylococcus aureus is 500 µg/mL (≈ 1190 µM); against Streptococcus pyogenes, 500 µg/mL (≈ 1190 µM); in the experiment with Aspergillus clavatus, 250 µg/mL (≈ 597 µM); with Candida albicans, 500 µg/mL (≈ 1190 µM); in [2], 100 µg/mL (≈ 239 µM); against Escherichia coli, 250 µg/mL (≈ 597 µM). In addition, the MIC with Pseudomonas aeruginosa came to 125 µg/mL (≈ 298 µM); with Aspergillus niger it was 500 µg/mL (≈ 1190 µM). Also, the “inhibition (INH)” value in experiment [1] came out at 99%.
